# INS-1E rescue: INS-1E beta cell protection from cytokine death; INS-1E cytokine-induced death, ATP luminescence, 48 h; normalised: neutral wells 0, positive control 100; protection from cytokine-induced ATP loss, % at 10 µM; 20,000 tested, 0.1% active;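 active = mean replicate protection from cytokine-induced ATP loss at least 50% and at least 75% of replicates each reaching 50%; inconclusive = meets only one of the two criteria, mean or replicate share; inactive = fails both the mean and replicate share criteria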
#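 assay system = INS-1E rat insulinoma cells | amount = 8000 cells per well | medium = phenol-red-free RPMI with 5% fetal bovine serum | doses = one compound concentration, pin transfer | timing = 48 h cytokine plus compound treatment, 10 min reagent incubation | also added = IL-1β, TNF-α and IFN-γ cytokine mix | signal = CellTiter-Glo luminescence measuring cellular ATP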
# A1 apoptosis 2: A1 inhibition read as caspase activation | caspase activation, % (test concentration not listed) | 24,000 tested, under 10 active | MEF A1-2A-BIM cells, caspase-Glo luminescence, 3 h; percent of clofoctol response, DMSO zero; in the data active = caspase activation above about 5.9%; inconclusive = no clear call, values can overlap the other calls; inactive = below about 2.2%
#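 Material: mouse embryonic fibroblasts co-expressing A1 and BIM (A1-2A-BIM), primed for A1 dependence / Quantity: 2500 cells/well / Buffer or medium: RPMI-1640 growth medium with 10% FBS / Doses: 50 nL compound per well, pinned / Schedule: 3 h compound exposure at 37 °C / Signal: Caspase-Glo luminescence (DEVD substrate) / Measure: Caspase-3/7 activation, seen as rise in luminescence signal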
# T cruzi intra: blocks T. cruzi growth inside host cells; intracellular Trypanosoma cruzi in host cells, plate reader; activity score (inhibition), % at 5.01 µM; 22,000 tested, 4.9% active; in the data active = activity score above about 55%; inconclusive = no clear call, values can overlap the other calls;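 also: parasites and compound incubated about four days before reading; 0% = median of neutral control wells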
# * marks the source's active call; other numbers are inactive results; ? = inconclusive; . = not tested or not shown. This excerpt belongs to a sample that is enriched for hits.
SMILES,INS-1E rescue,A1 apoptosis 2,T cruzi intra
COC(=O)[C@]1(Cc2ccccc2CN=[N+]=[N-])N=C(c2ccc(OCCCO)cc2)O[C@@H]1c1ccccc1N=[N+]=[N-],.,0,.
CCCCCCC/C=N/NC(=O)CCCCC(=O)NO,-4,1,-2
C[C@@H]1CN([C@H](C)CO)C(=O)Cc2cc(NC(=O)Nc3ccc(C(F)(F)F)cc3)ccc2O[C@H]1CN(C)Cc1ccc(Cl)c(Cl)c1,4,.,11
O=C(O)CCCCCCC(=O)N/N=C/c1ccc(N(c2ccccc2)c2ccccc2)cc1,.,0,.
C[C@H](CO)N1C[C@H](C)[C@H](CN(C)C)Oc2c(NC(=O)CCCCCC(=O)Nc3ccccc3N)cccc2C1=O,17,0,-56
COC(=O)CCCCCCC(=O)N/N=C/c1ccc(CO)o1,2,0,3
Cc1ccc(/C=N/NC(=O)CCCCCCC(=O)NO)o1,.,0,.
O=C1N(Cc2ccccc2)Cc2ccccc2C[C@@]12N=C(c1ccc(OCCCO)cc1)O[C@H]2c1ccccc1,.,0,.
C[C@H](CO)N1C[C@H](C)[C@@H](CN(C)Cc2ccc(C(F)(F)F)cc2)Oc2c(NC(=O)Nc3ccc(F)cc3)cccc2C1=O,-36,0,74*
C[C@H](CO)N1C[C@H](C)[C@@H](CN(C)Cc2ccc(C(F)(F)F)cc2)Oc2ccc(NS(=O)(=O)c3cccs3)cc2C1=O,-12,-1,60*
COc1ccc([Si](C)(C)[C@@H]2[C@@H](CC(=O)N3CCC[C@H]3CO)O[C@]3(C(=O)N(Cc4ccc(I)cc4)c4ccccc43)[C@H]2C)cc1,.,0,.
O=C(NO)c1cccc(C(=O)N/N=C/c2ccc(B(O)O)cc2)c1,-14,-3,-16
CNC[C@@H]1Oc2ncc(-c3cccc(C(F)(F)F)c3)cc2C(=O)N([C@H](C)CO)C[C@@H]1C,.,-1,54
C[C@H](CO)N1C[C@H](C)[C@H](CN(C)Cc2ccc(C(=O)Nc3ccccc3N)cc2)Oc2ccc(NC(=O)CCC(F)(F)F)cc2CC1=O,29,0,53
O=C(O)CCCCCCC(=O)N/N=C/c1ccc(CO)o1,2,1,-13
COc1cccc(S(=O)(=O)N(C)C[C@@H]2Oc3ncc(C#Cc4ccccc4)cc3C(=O)N([C@H](C)CO)C[C@@H]2C)c1,.,-1,62*
C[C@H]1CN([C@@H](C)CO)C(=O)Cc2cc(NC(=O)Nc3ccc(C(F)(F)F)cc3)ccc2O[C@H]1CN(C)CC1CCCCC1,-56,.,72*
C[C@@H]1CCCCO[C@H](CN(C)Cc2ccc(C(F)(F)F)cc2)[C@@H](C)CN([C@H](C)CO)C(=O)c2cc(NS(=O)(=O)c3ccc(Cl)cc3)ccc2O1,-31,2,69*
C[C@@H]1CN([C@H](C)CO)C(=O)Cc2cc(NC(=O)Nc3ccc4c(c3)OCO4)ccc2O[C@@H]1CN(C)Cc1ccc(Oc2ccccc2)cc1,-37,.,73*
C[C@@H]1CN([C@H](C)CO)C(=O)c2cccc(NC(=O)Nc3ccc(F)cc3)c2O[C@@H]1CN(C)Cc1ccc(-c2ccccc2)cc1,-47,.,68*
Cc1ccc(S(=O)(=O)N[C@@H](Cc2ccccc2)C(=O)NCCCN=[N+]=[N-])cc1,.,-2,.
COC(=O)CCCCCCC(=O)N/N=C/c1ccccc1C,2,.,-5
Cc1noc(C)c1NC(=O)N(C)C[C@@H]1OCCCC[C@@H](C)Oc2ccc(NC(=O)Cc3ccccc3)cc2C(=O)N([C@@H](C)CO)C[C@@H]1C,.,0,.
C[C@H]1CN([C@@H](C)CO)C(=O)c2cccc(NC(=O)c3ccncc3)c2O[C@@H]1CN(C)CC1CCCCC1,-16,0,86*
CC(C)(C)OC(=O)NC1(/C=N/NC(=O)CCCCC(=O)NO)CCCC1,-2,1,9
SMILES,INS-1E rescue,A1 apoptosis 2,T cruzi intra
O=S(=O)(NC1CCN(Cc2ccc(OCCO)cc2)CC1)c1ccc(-c2ccccc2)cc1,.,0,.
COc1ccc(O)c(/C=N/NC(=O)CCCCCCC(=O)Nc2ccccc2O)c1,-9,-1,8
COC(=O)CCCCCCC(=O)N/N=C/[C@H](O)[C@@H](O)[C@H](O)[C@H](O)CO[C@H]1O[C@H](CO)[C@H](O)[C@H](O)[C@H]1O,-7,1,-12
C[C@H](CO)N1C[C@H](C)[C@H](CN(C)Cc2ccc(Oc3ccccc3)cc2)Oc2c(NC(=O)Nc3cccc4ccccc34)cccc2C1=O,-59,0,66*
Cc1ccc(S(=O)(=O)Nc2ccc3c(c2)CC(=O)N([C@H](C)CO)C[C@H](C)[C@H](CN(C)Cc2ccc(-c4ccccc4)cc2)O3)cc1,-4,.,8
COc1ccc(O)c(/C=N/NC(=O)c2cccc(C(=O)NO)c2)c1,-10,-1,-17
C[C@H]1CN([C@@H](C)CO)C(=O)Cc2cc(NC(=O)Nc3ccc(C(F)(F)F)cc3)ccc2O[C@@H]1CN(C)CC1CCCCC1,-42,0,63*
C[C@@H]1CCCCO[C@@H](CN(C)Cc2ccc(C(F)(F)F)cc2)[C@@H](C)CN([C@H](C)CO)C(=O)c2cc(NC(=O)Nc3ccc4c(c3)OCO4)ccc2O1,-13,-1,70*
CN(C)CCCOc1ccc(/C=N/NC(=O)CCCCCC(=O)NO)cc1,.,1,.
C[C@H](CO)N1C[C@H](C)[C@H](CN(C)Cc2ccc3c(c2)OCO3)Oc2c(NC(=O)Nc3ccc(C(F)(F)F)cc3)cccc2C1=O,-51,0,62*
C[C@@H]1CN([C@H](C)CO)C(=O)c2cccc(NC(=O)NC3CCCCC3)c2O[C@@H]1CN(C)Cc1ccc(C(=O)Nc2ccccc2N)cc1,17,1,67*
O=C(CCCCCC(=O)N/N=C/c1ccc(-n2ccnc2)cc1)NO,22,.,-4
C[C@@H]1CN([C@@H](C)CO)C(=O)c2cccc(NC(=O)c3nc4ccccc4s3)c2O[C@H]1CN(C)CC1CC1,-20,0,-20
COc1cc(/C=N/NC(=O)c2cccc(C(=O)NO)c2)cc(OC)c1OC,3,.,-5
O=C(CCCCCC(=O)Nc1ccccc1O)N=NC=C1C=CN(O)C=C1,.,-1,.
C[C@H](O)[C@H](O)[C@@H](O)[C@@H](O)/C=N/NC(=O)CCCCCCC(=O)Nc1ccccc1O,-12,0,-3
COC(=O)CCCCCCC(=O)N/N=C/c1cccc(C(=O)O)c1,6,2,-24

# Compound activity from PubChem.
